Shown are actives, neighbours in structure and some others; about 2.2% of the full set was active somewhere.
PAD4 inh: inhibitors of human PAD4. recombinant PAD4, RCA probe fluorescence polarization. 0.41% of 330,000 active. inhibition, % at 6.36 µM. AID 485272. Q9UM07;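 active = percent inhibition above a cutoff equal to the mean of all tested compounds plus 3 SD, cut at about 15% in these data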;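 note: 0% = PAD4 with RCA probe and DMSO and 100% = probe without PAD4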
Apaf1 inhib: human Apaf-1 inhibition | O14727 | reconstituted apoptosome caspase-3 activity, DEVD-Rh110 fluorescence | inhibition, % at 20 µM | 0.71% of 330,000 active | AID 489030; active = inhibition of at least 40% at 20 µM;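 note: plate controls were DMSO wells for no effect and DEVD-CHO caspase inhibitor wells for full effect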
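Material: reconstituted apoptosome with Apaf-1, cytochrome c, caspase-9, procaspase-3, dATP; medium: pH 7.5 Hepes buffer with CHAPS, BSA, DTT; also added: cytochrome c and DEVD-Rh110 substrate; timing: 30 min plus 50 min, RT; signal: Rh110 fluorescence intensity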
UBC13 polyUb: inhibitors of human UBC13 polyubiquitin chain formation; P61088; 0.47% of 330,000 active; inhibition, % at 20 µM; TR-FRET; in the data active = inhibition above about 45%, passing the limit was not always enough; inconclusive = no clear call, values can overlap the other calls
GSTO1 inh: counter-screen for RBBP9 inhibitors: inhibitors of human GSTO1; recombinant GSTO1, activity-based probe fluorescence polarization; 1.1% of 300,000 active; inhibition, % at 5.96 µM; P78417;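 active = inhibition above the campaign mean inhibition plus 3 SD, cut at about 35% in these data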;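 note: 0% = GSTO1-1 with DMSO and 100% = wells lacking GSTO1-1 enzyme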
Rin1 Abl inh: blocks binding of human Rin1 to Abl; inhibition, % at 7.35 µM; AID 588664; 0.4% of 360,000 active; TR-FRET Rin1/Abl binding, biochemical; P00519+Q13671; in the data active = inhibition above about 5%, passing the limit was not always enough
UBC9 SUMO inh: inhibitors of human SUMOylation (UBC9); HTRF SUMOylation assay, SAE1/SAE2 + UBC9, in vitro; 0.36% of 290,000 active; inhibition, % at 35 µM; P63279; in the data active = inhibition above about 50%, passing the limit was not always enough; inconclusive = no clear call, values can overlap the other calls
Casp3 UBC13 ctr: caspase-3 inhibition (UBC13 counter-screen). inhibition, % at 20 µM. Recombinant caspase-3, Caspase-Glo 3/7 luminescence, 60 min. 4% of 1,400 active. AID 488856. shares compounds with UBC13 polyUb;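 active = mean inhibition across replicates above about 26%, limit read from the data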;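 note: plate controls were DMSO with caspase-3 for no effect and DMSO wells lacking enzyme for full effect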
UBC13 conf: confirmation of human UBC13 polyubiquitin inhibitors; 68% of 1,400 active; shares compounds with UBC13 polyUb; AID 488859; UBC13 polyubiquitination, TR-FRET, biochemical; inhibition, % at 10 µM; in the data active = inhibition above about 45%; inconclusive = no clear call, values can overlap the other calls
The depositor's hits bear a star; ? = inconclusive; . = no result given.

SMILES	PAD4 inh	Apaf1 inhib	UBC13 polyUb	GSTO1 inh	Rin1 Abl inh	UBC9 SUMO inh	Casp3 UBC13 ctr	UBC13 conf
O=C(NCc1ccco1)c1c(F)c(F)c(F)c(C(=O)NCc2ccco2)c1F	-8	-13	-3	1	1	4	.	.
CCC1CCCCN1C(=O)CSc1nnc(CNC(=O)c2c(F)cccc2Cl)o1 (configuration not stated)	-4	-7	-6	6	0	6	.	.
CCc1cccc2c(C(=O)C(NC(C)CC)c3ccccc3)c[nH]c12 (configuration not stated)	3	5	79*	1	0	-16	1	101*
COCCn1c(SCCCC(=O)c2ccc(Br)cc2)nnc1-c1ccncc1	-4	-2	4	7	2	-4	.	.
CCCCN(C)c1c(C)nc2ccc(C(=O)N3CCN(C(C)=O)CC3)cn12	.	.	.	.	4	.	.	.
O=S(=O)(Nc1ccc(Cl)cc1NS(=O)(=O)c1ccccc1)c1ccccc1	.	.	.	.	1	.	.	.
COc1cc(C(CCN2CCCC(C)C2)c2c(OC)cc(OC)c3c(-c4ccccc4)cc(=O)oc23)cc(OC)c1OC (configuration not stated)	4	26	65*	3	0	-7	-3	30
CN1C(=O)N(C)c2cccc3cccc1c23	-2	6	8	5	-1	8	.	.
C[C@H](NC(=O)c1ncn2c1c(=O)[nH]c1ccccc12)c1ccccc1	.	.	.	.	0	.	.	.
Cc1ccc(S(=O)(=O)N2CCN(C(=O)c3ccccn3)CC2)c(C)c1	0	3	4	5	4	1	.	.
C=C[C@](C)(CC[C@@]1(C)C(C)CC(OC2OC(C)C(OC3OC(COC(C)=O)C(O)C(O)C3O)C(O)C2O)[C@@]2(C)C(C)=CCCC12)OC1OC(C)C(O[C@@H]2O[C@@H](C)C(O)C(O)[C@H]2O)C(O)C1O (some centres not stated)	-1	-2	54*	.	0	.	2	58*
CCC(C(=O)NCCc1c[nH]c2ccc(C)cc12)c1ccccc1 (configuration not stated)	-4	10	1	5	0	17	.	.
COc1ccccc1-c1sc2cc3c(cc2c1C#Cc1cncn1C)OCO3	4	31	45*	.	2	.	0	38
COc1ccc([C@@H]2C[C@H]3[C@@H](CN2S(=O)(=O)c2ccccc2)C(=O)C[C@@H](c2ccccc2F)N3S(=O)(=O)c2ccc(C)cc2)cc1	.	.	.	.	-1	.	.	.
Cn1c(SCC(=O)NCC2CCCO2)ncc(C(=O)Nc2ccc(Cl)cc2)c1=O (configuration not stated)	-3	13	58*	8	1	.	98*	69*
CCCC[n+]1ccn(-c2nc3ccccc3nc2[N-]S(=O)(=O)c2ccc(Br)cc2)c1	2	-13	24	8	-2	21	.	.
COc1ccccc1C(=O)N=c1sc2c(C)ccc(OC)c2n1C	-4	11	48*	-4	-2	14	73*	?
NCC12CC3CC(C1)CC(c1ccc(Cl)cc1)(C3)C2	0	32	57*	5	4	-1	-4	76*
CCCc1nnc(SCC(=O)Nc2ccc(OCC)cc2)n1N	1	-8	6	-2	0	10	.	.
COc1cccc2sc(N(CCCN(C)C)C(=O)c3ccc(S(=O)(=O)N4CCc5ccccc5C4)cc3)nc12	-6	37	64*	0	0	10	-4	99*
CCCCCC(=O)Nc1ccc(C(=O)CN2C(=O)NC3(CCCCCC3)C2=O)cc1	0	14	6	6	0	.	.	.
C#CCOCCOCCOCCNc1nc(N2CCN(C(=O)[C@H](CO)n3cc([C@@H](N)C(C)C)nn3)CC2)nc(N2CCN(C(=O)[C@H](CCCCN)n3cc([C@@H](N)[C@H](C)CC)nn3)CC2)n1	2	32	84*	.	-2	.	-3	59*
CC(C)(C)c1cc(NCCCn2ccnc2)n2ncc(-c3ccc(Cl)cc3)c2n1	2	39	52*	6	-2	-47	0	77*
CCCS(=O)(=O)c1ncc(Cl)c(C(=O)Nc2ccc(S(=O)(=O)Nc3ncccn3)cc2)n1	-4	-9	53*	-7	-2	1	-2	50*
C[C@]1(O)CC(=O)C=C[C@H]1Nc1ccccc1	.	.	.	.	-3	.	.	.
SMILES	PAD4 inh	Apaf1 inhib	UBC13 polyUb	GSTO1 inh	Rin1 Abl inh	UBC9 SUMO inh	Casp3 UBC13 ctr	UBC13 conf
COc1ccc(C2c3ccc4ccccc4c3Oc3ncn(CCCN(C)C)c(=N)c32)cc1 (configuration not stated)	-3	17	61*	-8	1	15	-4	48*
COc1ccc(-c2nn(-c3ccccc3)cc2/C=N/N=C(N)N)cc1OC	-6	30	51*	-8	-3	7	-5	67*
CCc1ccc(-c2cc(C(=O)N/N=C/c3ccccn3)[nH]n2)cc1	-3	12	50*	-36	-2	14	2	54*
CC(C)COC(=O)N1CCCCC1c1cc(C(=O)NCc2ccccc2)no1 (configuration not stated)	.	.	.	.	0	.	.	.
COCCNC(=O)C1CCCN(C(=O)c2ccnc(Cl)c2)CC1 (configuration not stated)	.	.	.	.	-4	.	.	.
C[C@H]1CN([C@@H](C)CO)C(=O)CCCn2nncc2CO[C@H]1CN(C)C(=O)C1CC1	.	.	.	.	-2	.	.	.
CC(=O)Nc1ccc(S(=O)(=O)N2CCN(CC(O)COc3ccc4ccccc4c3)CC2)cc1 (configuration not stated)	-2	-11	47*	-7	1	-12	0	49*
O=C(NN1C(=O)CSC1=S)C(=O)NN1C(=O)CSC1=S	-5	-20	47*	-17	5	96*	8	29
Cc1c(C(=O)c2ccc(F)cc2F)c2ccccn2c1CCc1ccccn1	.	.	.	.	-4	.	.	.
